The record followed here is ChEMBL document CHEMBL5236549, “Discovery of 2-Sulfinyl-Diazabicyclooctane Derivatives, Potential Oral β-Lactamase Inhibitors for Infections Caused by Serine β-Lactamase-Producing Enterobacterales” (J Med Chem, 2021).

Values after ≈ are worked out from the molar mass of the structure shown. Active and inactive are the calls of the source. No cut-off for these calls is given here. Some results are limits rather than exact numbers.

The nature of data set [1]: Toxicity in rat at > 2000 mg/kg,po administered for two weeks. Format: organism-based. The note with it: in vivo. In short, it runs like this: (§1)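 Two-week rat toxicology study with daily oral dosing of prodrug; NOAEL and lethal dose established.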
Data set [2] can be described thus: Tmax in dog at 10 mg/kg,po by LC/MS/MS analysis. Format: ADME, organism-based, Canis lupus familiaris. Conditions: in vivo.
Data set [3] can be described thus: Cmax in mouse at 100 mg/kg,po by LC/MS/MS analysis. Format: ADME, organism-based. Details: dose 100 mg/kg, route po. The note with it: in vivo. In short, it runs like this:
(§2)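 Plasma of the parent acid measured by LC/MS/MS (methanol precipitation, positive ESI, external standard); oral values follow prodrug dosing (rat fed, dog and monkey fasted). AUC from 0 h to last time point by linear trapezoid; F from oral AUC versus iv AUC of the parent. N = 2 (rat, dog), N = 3 (monkey, mouse).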

The nature of data set [4]: AUC in monkey at 10 mg/kg,po by LC/MS/MS analysis. Format: ADME, organism-based, Macaca mulatta. Also on record: dose 10 mg/kg, route po. The note with it: rhesus monkey, in vivo. The essentials: as §2
A short description of data set [5]: Oral bioavailability in monkey at 10 mg/kg by LC/MS/MS analysis. Type of data set: ADME, organism-based, Macaca mulatta. The note with it: rhesus monkey, in vivo. The essentials: as §2
Data set [6] is described as follows: Oral bioavailability in dog at 10 mg/kg by LC/MS/MS analysis. Type of data set: ADME, organism-based, Canis lupus familiaris. Conditions: in vivo. In short, it runs like this: as §2
A short description of data set [7]: Tmax in rat at 5 mg/kg,po by LC/MS/MS analysis. Format: ADME, organism-based. The note with it: in vivo.
Data set [8] can be described thus: Oral bioavailability in mouse at 30 mg/kg by LC/MS/MS analysis. Type of data set: ADME, organism-based. Conditions: in vivo. In short, it runs like this: as §2
Data set [9] in a line: Oral bioavailability in mouse at 100 mg/kg by LC/MS/MS analysis. Type of data set: ADME, organism-based. Conditions: in vivo. In short, it runs like this:
as §2

A short description of data set [10]: AUC in mouse at 100 mg/kg,po by LC/MS/MS analysis. Format: ADME, organism-based. Also on record: dose 100 mg/kg, route po. Conditions: in vivo. The essentials:
as §2

Data set [11] can be described thus: AUC in rat at 5 mg/kg,po by LC/MS/MS analysis. Format: ADME, organism-based. Details: dose 5 mg/kg, route po. Conditions: in vivo. The essentials: as §2
Data set [12] in a line: Oral bioavailability in mouse at 10 mg/kg by LC/MS/MS analysis. Format: ADME, organism-based. The note with it: in vivo. In short, it runs like this: as §2
Data set [13] can be described thus: Stability of the compound in phosphate buffer at pH 7.0 assessed as parent compound remaining at 40 degreeC measured after 16 hrs. The note with it: read-out: Stability. Format: physicochemical. In short, it runs like this:
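Compound held in pH 7.0 phosphate buffer at 40 °C for 16 h; amount remaining reported as %.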

Data set [14] can be described thus: Cmax in rat at 5 mg/kg,po by LC/MS/MS analysis. Format: ADME, organism-based. Details: dose 5 mg/kg, route po. The note with it: in vivo. The essentials: as §2
A short description of data set [15]: AUC in dog at 10 mg/kg,po by LC/MS/MS analysis. The note with it: in vivo. Also on record: dose 10 mg/kg, route po. Format: ADME, organism-based, Canis lupus familiaris. In short, it runs like this:
as §2

Data set [16] in a line: Tmax in monkey at 10 mg/kg,po by LC/MS/MS analysis. Format: ADME, organism-based, Macaca mulatta. The note with it: rhesus monkey, in vivo.
Data set [17] can be described thus: Cmax in dog at 10 mg/kg,po by LC/MS/MS analysis. The note with it: in vivo. Details: dose 10 mg/kg, route po. Format: ADME, organism-based, Canis lupus familiaris. The essentials:
as §2

A short description of data set [18]: Cmax in monkey at 10 mg/kg,po by LC/MS/MS analysis. Format: ADME, organism-based, Macaca mulatta. Also on record: dose 10 mg/kg, route po. The note with it: rhesus monkey, in vivo. In short, it runs like this: as §2
The nature of data set [19]: Oral bioavailability in rat at 5 mg/kg by LC/MS/MS analysis. The note with it: in vivo. Format: ADME, organism-based. In short, it runs like this:
as §2

Data set [20] concerns Klebsiella pneumoniae. The experiment in a line: Antibacterial activity in ICR mouse infected with Klebsiella pneumoniae SR08667 assessed as reduction in bacterial colony forming units at 30 mg/kg,po administered upto 48 hrs after infection in presence of CTB. Type of data set: functional. The essentials:
(§3)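 Urinary tract infection model in 5-week-old female ICR mice, N = 5 per arm. 1.2 × 10⁶ CFU given transurethrally, urethra tied for 4 h. Oral dosing at 4, 8, 28 and 32 h post-infection in 0.5% methylcellulose: ceftibuten 30 mg/kg alone, ceftibuten 10 mg/kg plus prodrug 3, 10 or 30 mg/kg, or both at 30 mg/kg. Kidneys homogenized at 4 or 48 h and plated on modified Drigalski agar. Read-out is change in log CFU/kidney versus untreated controls at treatment start.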

A short description of data set [21]: Cmax in mouse at 30 mg/kg,po by LC/MS/MS analysis. Type of data set: ADME, organism-based. Details: dose 30 mg/kg, route po. Conditions: in vivo. The essentials:
as §2

A short description of data set [22]: Toxicity in rat at 600 mg/kg,po administered for two weeks. Conditions: in vivo. Type of data set: organism-based. In short, it runs like this: as §1
Data set [23] in a line: AUC in mouse at 30 mg/kg,po by LC/MS/MS analysis. Type of data set: ADME, organism-based. Also on record: dose 30 mg/kg, route po. The note with it: in vivo. In short, it runs like this: as §2
Data set [24] is described as follows: AUC in mouse at 10 mg/kg,po by LC/MS/MS analysis. Format: ADME, organism-based. Also on record: dose 10 mg/kg, route po. Conditions: in vivo. The essentials:
as §2

Data set [25] concerns Klebsiella pneumoniae. The experiment in a line: Antibacterial activity in ICR mouse infected with Klebsiella pneumoniae SR08667 assessed as reduction in bacterial colony forming units at 10 mg/kg,po administered upto 48 hrs after infection in presence of CTB. Type of data set: functional. In short, it runs like this:
as §3

A short description of data set [26]: Cmax in mouse at 10 mg/kg,po by LC/MS/MS analysis. Format: ADME, organism-based. Also on record: dose 10 mg/kg, route po. Conditions: in vivo. The essentials:
as §2

Data set [27] relates to Klebsiella pneumoniae. The experiment in a line: Antibacterial activity against Klebsiella pneumoniae SR201325 assessed as inhibition of bacterial growth incubated for 16 to 20 hrs by CLSI based two-fold serial dilution method.
Data set [28] deals with Enterobacter cloacae. The experiment in a line: Antibacterial activity against Enterobacter cloacae SR36276 assessed as inhibition of bacterial growth incubated for 16 to 20 hrs by CLSI based two-fold serial dilution method.
Data set [29] has as its system Enterobacter cloacae. The experiment in a line: Antibacterial activity against Enterobacter cloacae SR100108 assessed as inhibition of bacterial growth incubated for 16 to 20 hrs by CLSI based two-fold serial dilution method.
Data set [30] has as its system Escherichia coli. The experiment in a line: Antibacterial activity against Escherichia coli expressing KPC-2 assessed as inhibition of bacterial growth incubated for 16 to 24 hrs by CLSI based two-fold serial dilution method. Format: functional. The note with it: time 16-24 hrs. In short, it runs like this:
(§4)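 CLSI broth microdilution with twofold serial dilutions in cation-adjusted Mueller Hinton broth. Inoculum set from OD625 to about 5 × 10⁴ cfu/well final. Plates incubated at 35 °C for 16−20 h. MIC is the lowest concentration with no growth visible to the unaided eye.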

The subject of data set [31] is Klebsiella pneumoniae. The experiment in a line: Antibacterial activity against Klebsiella pneumoniae SR09635 assessed as inhibition of bacterial growth incubated for 16 to 20 hrs by CLSI based two-fold serial dilution method.
Data set [32] has as its system Klebsiella pneumoniae. The experiment in a line: Antibacterial activity against Klebsiella pneumoniae SR09603 assessed as inhibition of bacterial growth incubated for 16 to 20 hrs by CLSI based two-fold serial dilution method.
The subject of data set [33] is Escherichia coli. The experiment in a line: Antibacterial activity against Escherichia coli expressing CTX-M-15 assessed as inhibition of bacterial growth incubated for 16 to 24 hrs by CLSI based two-fold serial dilution method. Type of data set: functional. The note with it: time 16-24 hrs. In short, it runs like this:
as §4

For data set [34], the system named is Klebsiella pneumoniae. The experiment in a line: Antibacterial activity against Klebsiella pneumoniae SR200487 assessed as inhibition of bacterial growth incubated for 16 to 24 hrs by CLSI based two-fold serial dilution method. Format: functional. The note with it: time 16-24 hrs. In short, it runs like this: (§5)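 CLSI broth microdilution in cation-adjusted Mueller Hinton broth, twofold serial dilutions, about 5 × 10⁴ cfu/well from OD625, 35 °C for 16−20 h. MIC is the lowest concentration with no visible growth.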

For data set [35], the system named is Klebsiella pneumoniae. The experiment in a line: Antibacterial activity against Klebsiella pneumoniae SR100758 assessed as inhibition of bacterial growth incubated for 16 to 24 hrs by CLSI based two-fold serial dilution method. Type of data set: functional. The note with it: time 16-24 hrs. In short, it runs like this: as §5
Data set [36] concerns Klebsiella pneumoniae. The experiment in a line: Antibacterial activity against Klebsiella pneumoniae SR200263 assessed as inhibition of bacterial growth incubated for 16 to 24 hrs by CLSI based two-fold serial dilution method. Conditions: time 16-24 hrs. Format: functional. In short, it runs like this:
as §5

The test system of data set [37] is Enterobacter cloacae. The experiment in a line: Antibacterial activity against Enterobacter cloacae SR200030 assessed as inhibition of bacterial growth incubated for 16 to 24 hrs by CLSI based two-fold serial dilution method. Conditions: time 16-24 hrs. Format: functional. In short, it runs like this:
as §5

Data set [38] concerns Escherichia coli. The experiment in a line: Antibacterial activity against Escherichia coli expressing OXA-48 assessed as inhibition of bacterial growth incubated for 16 to 24 hrs by CLSI based two-fold serial dilution method. Format: functional. Conditions: time 16-24 hrs. The essentials:
as §4

The test system of data set [39] is Escherichia coli. The experiment in a line: Antibacterial activity against Escherichia coli expressing CMY-2 assessed as inhibition of bacterial growth incubated for 16 to 24 hrs by CLSI based two-fold serial dilution method. Type of data set: functional. The note with it: time 16-24 hrs. The essentials: as §4
Data set [40] has as its system Klebsiella pneumoniae. The experiment in a line: Antibacterial activity in ICR mouse infected with Klebsiella pneumoniae SR08667 assessed as reduction in bacterial colony forming units at 30 mg/kg,po administered upto 48 hrs after infection. Type of data set: functional, organism-based. The essentials: as §3
Data set [41] deals with Escherichia coli. The experiment in a line: Antibacterial activity against Escherichia coli assessed as inhibition of bacterial growth incubated for 16 to 24 hrs by CLSI based two-fold serial dilution method. Type of data set: functional. The note with it: time 16-24 hrs. The essentials: as §4

Take `C[S@@+]([O-])[C@@H]1CC[C@@H]2CN1C(=O)N2O[C@H](F)C(=O)OC1CCCCC1`: the Activity result in data set [1] is “Non-Toxic”; in data set [20], over 1 log10CFU; in data set [22], “Non-Toxic”; in [25], over 0.5 log10CFU. The time of peak concentration (Tmax) in [2] worked out at 1 h; in data set [7] it was 0.5 h; in [16] it was 1 h. The Cmax in data set [3] amounted to 52000 ng/mL; in [14] it was 620 ng/mL; in [17], 15800 ng/mL; in data set [18], 7940 ng/mL; in [21], 21400 ng/mL; in data set [26] it was 5600 ng/mL. In addition, the area under the curve (AUC) in data set [4] stood at 15200 ng·h/mL; in data set [10], 50200 ng·h/mL; in [11], 1170 ng·h/mL; in [15] it was 41200 ng·h/mL; in data set [23], 18100 ng·h/mL; in [24] it was 3900 ng·h/mL. In addition, the bioavailability in data set [5] is 54.8%; in data set [6] it was 106%; in data set [8], 122%; in [9], 102%; in data set [12], 80%; in [19], 37.8%. For the same compound, in data set [13], the remaining at 16 h was 56%.

As for `Nc1nc(/C(=C/CC(=O)O)C(=O)N[C@@H]2C(=O)N3C(C(=O)O)=CCS[C@H]23)cs1` [CEFTIBUTEN], the minimal inhibitory concentration (MIC) in data set [27] is over 32 µg/mL; in [28] it was over 32 µg/mL; in [29], over 32 µg/mL; in [30], 16 µg/mL (≈ 39 µM); in [31] it was over 32 µg/mL; in [32], over 32 µg/mL. The minimal inhibitory concentration (MIC) is 32 µg/mL (≈ 78 µM) in data set [33]; over 32 µg/mL in [34]; over 32 µg/mL in [35]; over 32 µg/mL in data set [36]; over 32 µg/mL in data set [37]; over 32 µg/mL in [38]. The minimum inhibitory concentration (MIC) in data set [39] and in [41] was over 32 µg/mL each time. The outcome in data set [40] was inactive.
